Bioassay records as filed in PubChem.
PAFAH1B2 inh: PAFAH1B2 enzyme inhibitors, primary screen, biochemical, fluorescence polarization, human. recombinant PAFAH1B2, FP-rhodamine activity probe. inhibition, % at 3.39 µM. 1.2% of 340,000 active. AID 492953, 2010;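 active = inhibition above the mean of all tested compounds plus 3 SD, cut at about 24% in these data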
Target sequence (P68402 whole entry, looked up): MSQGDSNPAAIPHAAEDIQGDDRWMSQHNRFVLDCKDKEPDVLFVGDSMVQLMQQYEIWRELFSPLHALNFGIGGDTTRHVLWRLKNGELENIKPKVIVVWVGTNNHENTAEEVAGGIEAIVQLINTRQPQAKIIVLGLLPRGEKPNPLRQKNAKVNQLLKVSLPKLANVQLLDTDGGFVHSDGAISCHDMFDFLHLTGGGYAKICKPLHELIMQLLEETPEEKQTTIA
TDP2 absorb: human TDP2 enzyme inhibitors, primary screen, biochemical, epi absorbance, recombinant enzyme. Tyrosyl-DNA phosphodiesterase 2 (Homo sapiens), O95551. T5PNP hydrolysis, p-nitrophenol absorbance 415 nm. inhibition, % at 12.8 µM. 0.34% of 370,000 active. AID 720702, 2013;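 active = inhibition above the mean of all tested compounds plus 3 SD, set per campaign, cut at about 25% in these data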
Target sequence (O95551 whole entry, looked up): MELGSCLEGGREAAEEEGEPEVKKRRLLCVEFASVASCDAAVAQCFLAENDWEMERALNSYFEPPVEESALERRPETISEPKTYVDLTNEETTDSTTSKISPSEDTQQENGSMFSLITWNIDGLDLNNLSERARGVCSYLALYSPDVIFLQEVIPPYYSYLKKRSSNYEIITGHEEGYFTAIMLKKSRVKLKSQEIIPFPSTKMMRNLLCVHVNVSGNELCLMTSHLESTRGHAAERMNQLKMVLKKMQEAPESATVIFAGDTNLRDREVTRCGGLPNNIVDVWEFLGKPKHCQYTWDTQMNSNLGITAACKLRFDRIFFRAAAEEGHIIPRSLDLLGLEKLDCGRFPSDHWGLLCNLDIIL
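Evaluation: % inhibition relative to enzyme-containing and enzyme-free wells. Material: recombinant human TDP2. Benchmarks: enzyme-free and DMSO wells. Timing: enzyme reaction with compound for 2 h at 37 °C. Compound dosing: 12.8 µM only. Measured by: p-Nitrophenol epi absorbance. Reagent: T5PNP substrate at 5 mM, a TopII-DNA adduct mimic. Replication: single well per compound.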
PAFAH2 FP inh: PAFAH2 enzyme inhibitors, primary screen, biochemical, fluorescence polarization, human; recombinant PAFAH2, FP-rhodamine activity probe; 0.99% of 340,000 active; AID 492956, 2010; inhibition, % at 3.39 µM; Platelet-activating factor acetylhydrolase 2, cytoplasmic (Homo sapiens), Q99487;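 active = inhibition above the mean over all tested compounds plus 3 SD, cut at about 30% in these data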;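 note: inhibitors block probe labeling of enzyme so polarization drops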
Apaf-1 inh: inhibitors of human Apaf-1 apoptosome, primary screen, biochemical, DEVD-Rh110 fluorescence, uHTS. inhibition, % at 20 µM. Apoptotic protease-activating factor 1 (Homo sapiens), O14727. reconstituted apoptosome caspase-3 activity. 0.71% of 330,000 active; active = inhibition of at least 40% at 20 µM
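Medium: Hepes buffer, pH 7.5 / System: biochemical Apaf-1 apoptosome reconstitution / Measured by: Rh110 fluorescence, excitation 480 nm, emission 540 nm / Times: compound with Apaf-1, dATP, procaspase-3 30 min, then 50 min reaction, room temperature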
PAFAH1B3 FP inh: PAFAH1B3 enzyme inhibitors, primary screen, biochemical, fluorescence polarization, human; Platelet-activating factor acetylhydrolase IB subunit alpha1 (Homo sapiens), Q15102; recombinant PAFAH1B3, FP-rhodamine probe; inhibition, % at 3.39 µM; 0.28% of 340,000 active;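 active = inhibition above the screen-wide average of all tested compounds plus 3 SD, cut at about 25% in these data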
PAFAH2 confirm: PAFAH2 enzyme inhibitors, confirmation, biochemical, fluorescence polarization, human | shares compounds with PAFAH2 FP inh | recombinant PAFAH2, FP-rhodamine activity probe | inhibition, % at 3.39 µM | 65% of 2,300 active | AID 493030, 2011;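 active = mean inhibition over three repeats above a set limit taken from the earlier primary screen, cut at about 30% in these data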;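 note: inhibitor blocks binding of rhodamine activity probe so polarization falls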
Of the large screens only hits and unclear results are named; the others gave an inactive call (follow-up assays come after a bar, where shown). Most compounds without a hit are left out; they make up all but 2.3% or so of the library.

Cc1nc(COC(=O)c2ccc(CO)cc2)cs1	none
COc1ccc(C(=O)OCC(=O)c2ccc(F)cc2)cc1OC	PAFAH2 FP inh 60 | PAFAH2 confirm 57
CC1=NN(c2nc(-c3ccc(C)cc3)cs2)C(=O)C1N=Nc1ccccc1O (stereo unspecified)	none (no result: PAFAH1B2 inh, PAFAH2 FP inh, PAFAH1B3 FP inh)
Nc1[nH]c2cc(C(F)(F)F)ccc2c1C(=O)N1CCN(CCc2ccccc2)CC1	none (no result: PAFAH1B2 inh, PAFAH2 FP inh, Apaf-1 inh, PAFAH1B3 FP inh)
COC(=O)c1ccccc1S(=O)(=O)NNC(=O)Nc1ccccc1	PAFAH2 FP inh 34 | PAFAH2 confirm inactive
CCn1c2c(n(C(C)=O)c1=O)C[C@@H](c1ccccc1)[C@@H](C)[C@@H](C(=O)N1CCCC1)C2	none (no result: PAFAH1B2 inh, PAFAH2 FP inh, Apaf-1 inh, PAFAH1B3 FP inh)
CCC(C)[C@H](NC(=O)[C@H](CC(C)C)NC(=O)OC(C)(C)C)C(=O)N[C@@H](Cc1ccccc1)C(=O)OC (stereo partly specified)	none (no result: PAFAH1B2 inh, PAFAH2 FP inh, Apaf-1 inh, PAFAH1B3 FP inh)
Cc1ccc(C(=O)OCC(=O)c2ccc(Br)cc2)cc1S(=O)(=O)N1CCOCC1	PAFAH2 FP inh 34 (no result: Apaf-1 inh) | PAFAH2 confirm inactive
O=C(COC(=O)c1ccccc1Br)NCc1cccs1	none
COc1ccc2nc(-n3c(O)c(C4=c5ccccc5=NC4=O)[nH]c3=S)sc2c1	PAFAH2 FP inh 60 (no result: Apaf-1 inh) | PAFAH2 confirm 40
O=C(C(=O)N1CCC(CNC(=O)c2cccs2)CC1)c1cc2ccccc2o1	none (no result: PAFAH1B2 inh, PAFAH2 FP inh, Apaf-1 inh, PAFAH1B3 FP inh)
CCN(C(=O)[C@@H](C1CC1)[C@@H](O)c1ccc(C(C)=O)cc1)c1ccccc1	none (no result: PAFAH1B2 inh, PAFAH2 FP inh, Apaf-1 inh, PAFAH1B3 FP inh)
CCCCNC(=O)C[C@H]1C[C@@]2(C(=O)OC)C(=C[C@H](COCc3ccccc3)O[C@@H]2C)N(Cc2ccccc2)C1=O	none (no result: PAFAH1B2 inh, PAFAH2 FP inh, Apaf-1 inh, PAFAH1B3 FP inh)
Cc1ccc(NC(=O)COC(=O)/C=C/c2ccccc2)cc1S(=O)(=O)N1CCOCC1	PAFAH2 FP inh 58 | PAFAH2 confirm 34
CCCC(=NCc1ccccc1)C1=C(O)C(C(=O)OC)C(C)(C)CC1=O (stereo unspecified)	none
Cc1ccn(C(=O)c2ccc(NC(=O)CC(C)C)cc2)n1	PAFAH2 FP inh 62 | PAFAH2 confirm 56
O=C(COC(=O)c1ccc2c(c1)OCCO2)Nc1ccc(F)cc1F	PAFAH2 FP inh 77 | PAFAH2 confirm 62
Cc1cc2cc(CNC(=O)NC3CCCCC3)ccc2[nH]1	none
COc1ccc(C(=O)OCC(=O)NC2CC2)cc1F	PAFAH2 FP inh 49 | PAFAH2 confirm 31
Nc1[nH]c(C(=O)c2ccc(Cl)cc2)c(-c2ccc(Br)cc2)c1C(=O)c1c[nH]c2ccc(F)cc12	none (no result: PAFAH1B2 inh, PAFAH2 FP inh, Apaf-1 inh, PAFAH1B3 FP inh)
O=C(NN1CCOCC1)c1ccccc1NS(=O)(=O)c1ccc(F)cc1F	PAFAH2 FP inh 70 | PAFAH2 confirm 78
COC(=O)c1cc(NS(=O)(=O)c2cccs2)cc(NS(=O)(=O)c2cccs2)c1	PAFAH2 FP inh 32 | PAFAH2 confirm inactive
CC(C)(CC(=O)OCC(=O)Nc1ccccc1F)CC1=NS(=O)(=O)c2ccccc2N1	PAFAH2 FP inh 31 | PAFAH2 confirm inactive
COc1cccc2sc3ccc(C#CC4(N)CCCCC4)cc3c(=O)c12	none
Brc1ccc2nc(-c3ccc(CN4CCC5(CC4)CNc4ccccc45)cc3)c(-c3ccccc3)nc2c1	none (no result: PAFAH1B2 inh, PAFAH2 FP inh, Apaf-1 inh, PAFAH1B3 FP inh)
COc1cccc(C(=O)OCn2nnc3ccccc3c2=O)c1OC	PAFAH2 FP inh 50 | PAFAH2 confirm 45
O=C(OCn1nnc2ccccc2c1=O)c1ccc(O)cc1	PAFAH2 FP inh 33 | PAFAH2 confirm inactive
COc1ccccc1NC(=O)c1ccccc1NS(=O)(=O)c1cccs1	PAFAH2 FP inh 44 | PAFAH2 confirm 40
Cc1ccc(C(=O)OCC(=O)NCc2ccco2)cc1C	PAFAH2 FP inh 59 | PAFAH2 confirm 34
Cc1cc(=O)oc2c1ccc1oc(/C(=N/O)c3ccccc3)c(C)c12	PAFAH2 FP inh 37 | PAFAH2 confirm inactive
CC1=NN(c2ccc(C)cc2)C(=O)/C1=C/c1ccc(-c2cc([N+](=O)[O-])ccc2O)o1	PAFAH2 FP inh 34 | PAFAH2 confirm inactive
COc1ccc(C(=O)OCc2nnc(-c3ccccc3)o2)cc1S(=O)(=O)N1CCOCC1	PAFAH2 FP inh 79 | PAFAH2 confirm 71
CCOC(=O)Nc1nc(-c2ccccc2)c(C(=O)c2ccccc2)s1	PAFAH2 FP inh 41 | PAFAH2 confirm 42
CC(=O)c1ccc(NC(=O)c2ccc(NC(=O)CCS(=O)(=O)c3cccs3)cc2)cc1	PAFAH2 FP inh 72 | PAFAH2 confirm 58
CC(=O)c1ccc2c(c1)C1C=CCC1C(C(=O)O)N2 (stereo unspecified)	none (no result: PAFAH1B2 inh, PAFAH2 FP inh, PAFAH1B3 FP inh)
CC(c1ccccc1)N1CC[C@H]2C=CC[C@@H](C(=O)Nc3cccc(Cl)c3)[C@H]2C1=O (stereo partly specified)	none (no result: PAFAH1B2 inh, PAFAH2 FP inh, Apaf-1 inh, PAFAH1B3 FP inh)
O=C(COC(=O)c1ccc2c(c1)OCCO2)Nc1ccc(F)cc1	PAFAH2 FP inh 81 | PAFAH2 confirm 82
Cc1ccnn1-c1ccc(C(=O)OCC(=O)Nc2ccc(F)cc2)cc1	PAFAH2 FP inh 55 | PAFAH2 confirm 60
O=S(=O)(N/N=C/c1ccccc1F)c1ccccc1	none
CCOc1ccc(C(=O)OCn2nnc3ccccc3c2=O)cc1OC	PAFAH2 FP inh 63 | PAFAH2 confirm 52
Cc1ccc(NC(=O)CSc2ncc(S(=O)(=O)c3ccccc3)c(=O)[nH]2)cc1C	none
Cc1ccc(C(=O)OCC(=O)NC2CC2)cc1S(=O)(=O)N1CCOCC1	PAFAH2 FP inh 51 | PAFAH2 confirm 32
COc1ccc(C(=O)OCC(=O)NCc2cccs2)c(OC)c1OC	PAFAH2 FP inh 72 | PAFAH2 confirm 65
CC(=O)Nc1cccc(NC(=S)Nc2cccc(Cl)c2C)c1	none
CN(C)c1ccc(N/C(=N\S(=O)(=O)c2cccs2)c2ccccc2)cc1	PAFAH2 FP inh 57 | PAFAH2 confirm 54
CN1CCN(CCOc2ccc(Cc3ccccc3)cc2)CC1	none
CCC(=O)Nc1ccc(C(=O)n2ccc(C)n2)cc1	PAFAH2 FP inh 59 | PAFAH2 confirm 61
O=[N+]([O-])c1ccc(N2CCN(c3ccccc3O)CC2)c(Cl)c1	none
CCC(CO)Oc1cc(NCc2ccc(OC)cc2)c2ncn(C(C)C)c2c1 (stereo unspecified)	none
O=C(COC(=O)CCC(NC(=O)OCc1ccccc1)C(=O)OCC(=O)Nc1ccccc1)Nc1ccccc1 (stereo unspecified)	PAFAH2 FP inh 70 | PAFAH2 confirm 84
CC1Cc2ccccc2N1S(=O)(=O)c1cccc(C(=O)OCC(=O)NCc2ccco2)c1 (stereo unspecified)	PAFAH2 FP inh 33 | PAFAH2 confirm inactive
O=C(/C=C/c1ccc(-c2ccccc2[N+](=O)[O-])o1)c1ccc(F)cc1	none
